The source made the active and inactive calls. The rule behind the calls is not given here.
Assays:
[1] = Drug metabolism in mouse liver homogenates assessed as compound hydrolysis at pH 9.6 after 60 mins by spectrophotometric analysis in presence of alkaline phosphatase; assay type: ADME, tissue-based; details: read-out: Drug metabolism
Procedure, shortened: (§1)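 Substrate (1.5 μmol) incubated at 37 °C with mouse liver homogenate (equivalent to 0.1 g liver) in 0.1 M glycine buffer pH 9.6 or 0.1 M acetate buffer pH 5.0. Sampled at 15, 30 and 60 min. Percent hydrolysis given as mean of duplicate determinations.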

[2] = Drug metabolism in mouse liver homogenates assessed as compound hydrolysis at pH 9.6 after 30 mins by spectrophotometric analysis in presence of alkaline phosphatase; assay type: ADME, tissue-based; details: read-out: Drug metabolism; procedure, shortened: as §1
[3] = system: Mus musculus; experiment: Hypothermic activity in ddN mouse assessed as reduction of rectal temperature at 10 mg/kg, iv after 2 hrs; assay type: functional
Procedure, shortened: (§2)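 Rectal temperature taken with a thermistor thermometer after iv tail-vein dosing at 10 or 20 mg/kg (1% Tween 80 suspension or saline solution). Room held at 23 ± 1 °C; time course followed up to 5 h. Decline reported as mean ± SE of eight mice.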

[4] = system: Mus musculus; experiment: Acute toxicity in ddN mouse assessed as mortality up to 160 mg/kg, iv after 24 hrs; assay type: organism-based; design: dose 160 mg/kg, route intravenous; details: in vivo
Procedure, shortened: (§3)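 Mice dosed iv via tail vein, 0.1 mL/10 g body weight; parent compound as suspension in 1% Tween 80, phosphate as solution in saline. Eight animals per dose.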

[5] = system: Mus musculus; experiment: Cataleptogenic activity in iv dosed ddN mouse assessed as induction of catalepsy after 30 to 60 mins by bar test; assay type: functional
Procedure, shortened: (§4)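 Catalepsy scored by a modified simple bar test at 30 and 60 min after iv tail-vein injection (0.1 mL/10 g; 1% Tween 80 suspension or saline solution). Eight mice per dose; vehicle controls. ED50 with 95% confidence limits at peak time.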

[6] = Drug metabolism in mouse liver homogenates assessed as compound hydrolysis at pH 5 after 30 mins by spectrophotometric analysis in presence of alkaline phosphatase; assay type: ADME, tissue-based; details: read-out: Drug metabolism; procedure, shortened: as §1
[7] = system: Mus musculus; experiment: Hypothermic activity in ddN mouse assessed as reduction of rectal temperature at 20 mg/kg, iv after 2 hrs; assay type: functional; procedure, shortened: as §2
[8] = system: Mus musculus; experiment: Cataleptogenic activity in iv dosed ddN mouse assessed as induction of catalepsy after 60 mins by bar test; assay type: functional; procedure, shortened: as §4
[9] = Drug metabolism in mouse liver homogenates assessed as compound hydrolysis at pH 9.6 after 15 mins by spectrophotometric analysis in presence of alkaline phosphatase; assay type: ADME, tissue-based; details: read-out: Drug metabolism; procedure, shortened: as §1
[10] = system: Mus musculus; experiment: Potentiation of thiopental-induced sleep in iv dosed ddN mouse assessed as loss of righting reflex after 30 to 60 mins; assay type: functional
Procedure, shortened: (§5)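 Pretreatment given iv (saline solution or 1% Tween 80 suspension; vehicle controls for each), followed 30 or 60 min later by thiopental 80 mg/kg iv. Sleep measured as loss of righting reflex. Potentiation counted positive when sleeping time exceeded twice the matching control. Eight mice per dose; ED50 with confidence limits.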

[11] = Drug metabolism in mouse liver homogenates assessed as compound hydrolysis at pH 5 after 15 mins by spectrophotometric analysis in presence of alkaline phosphatase; assay type: ADME, tissue-based; details: read-out: Drug metabolism; procedure, shortened: as §1
[12] = system: Mus musculus; experiment: Potentiation of thiopental-induced sleep in iv dosed ddN mouse assessed as loss of righting reflex after 60 mins administered with saline; assay type: functional; procedure, shortened: as §5
[13] = Drug metabolism in mouse liver homogenates assessed as compound hydrolysis at pH 5 after 60 mins by spectrophotometric analysis in presence of alkaline phosphatase; assay type: ADME, tissue-based; details: read-out: Drug metabolism; procedure, shortened: as §1
[14] = system: Mus musculus; experiment: Potentiation of thiopental-induced sleep in iv dosed ddN mouse assessed as loss of righting reflex after 60 mins administered with 1% Tween-80; assay type: functional, organism-based; procedure, shortened: as §5
[15] = Acute toxicity in iv dosed ddN mouse assessed as mortality after 24 hrs; assay type: organism-based; details: in vivo; procedure, shortened: as §3
[16] = system: Mus musculus; experiment: Hypothermic activity in ddN mouse assessed as reduction of rectal temperature at 10 mg/kg, iv after 1 hr; assay type: functional; procedure, shortened: as §2
[17] = system: Mus musculus; experiment: Hypothermic activity in ddN mouse assessed as reduction of rectal temperature at 20 mg/kg, iv after 1 hr; assay type: functional; procedure, shortened: as §2
[18] = system: Mus musculus; experiment: Cataleptogenic activity in iv dosed ddN mouse assessed as induction of catalepsy after 30 mins by bar test; assay type: functional, organism-based; procedure, shortened: as §4

Row | SMILES | metabolised at 1 h [1] [%] | metabolised at 0.5 h [2] [%] | T [3] [°C] | Activity [4] | ED50 [5] [mg/kg] | metabolised at 0.5 h [6] [%] | T [7] [°C] | Activity [8] [%] | metabolised at 0.25 h [9] [%] | ED50 [10] [mg/kg] | metabolised at 0.25 h [11] [%] | Activity [12] [%] | metabolised at 1 h [13] [%] | Activity [14] | LD50 at 24 h [15] [mg/kg] | T [16] [°C] | T [17] [°C] | Activity [18]
1 | CCCCCc1cc2c(c(OP(=O)([O-])[O-])c1)[C@@H]1CC(C)=CC[C@H]1C(C)(C)O2.[Na+].[Na+] | 24.5 | 13.9 | 2.4 | Non-toxic | 37 | 20.7 | 5 | 10 | 7.8 | 17.5 | 15.3 | 7 | 29.2 | – | – | – | – | –
2 | CCCCCc1cc(O)c2c(c1)OC(C)(C)[C@@H]1CC=C(C)C[C@@H]21 [DELTA-8-TETRAHYDROCANNABINOL] | – | – | – | – | 3.3 | – | – | – | – | 1.2 | – | – | – | Active | 27.5 | 3.8 | 4.8 | Active
3 | O=[N+]([O-])c1ccc(OP(=O)(O)O)cc1 [p-NITROPHENYLPHOSPHATE] | 73.6 | 36.4 | – | – | – | 96.7 | – | – | 21.5 | – | 88.9 | – | 97.7 | – | – | – | – | –

Source: ChEMBL document CHEMBL3244059, “Synthesis and pharmacological activity of a phosphate ester of delta8-tetrahydrocannabinol” (J Med Chem, 1978)
